ChEMBL document CHEMBL3272249, “Esters of N-tert-butylarterenol. Long-acting new bronchodilators with reduced cardiac effects” (J Med Chem, 1976)

Legend:
[1] = tested on: Canis familiaris; assay: Cardiotoxicity in spontaneously respiring dog assessed as degree of increase in heart rate at 0.35 to 2 mg/kg, iv relative to control; type: toxicity, organism-based, Canis lupus familiaris; parameters: dose 0.35-2 mg/kg, route intravenous; details: in vivo
How it was run: (§1)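 Anesthetized, spontaneously respiring dogs. Heart rate monitored by lead II EKG; blood pressure from right femoral artery by pressure transducer. Rise in heart rate (beats/min) scored ±=5-15, +=20-40, ++=40-60, +++=>60, n>4/dose; duration of the rise in h. Drug stocks freshly made in distilled water, diluted in physiological saline, kept on ice.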

[2] = tested on: Canis familiaris; assay: Cardiotoxicity in spontaneously respiring dog assessed as degree of increase in heart rate at 50 to 300 mg/kg, id relative to control; type: toxicity, organism-based, Canis lupus familiaris; parameters: dose 50-300 mg/kg, route intraduodenal; details: in vivo, other; how it was run: as §1
[3] = tested on: Canis familiaris; assay: Cardiotoxicity in spontaneously respiring dog assessed as degree of increase in heart rate at 150 to 300 mg/kg, it relative to control; type: toxicity, organism-based, Canis lupus familiaris; parameters: dose 150-300 mg/kg, route endotracheal; details: in vivo, inhaled_or_intranasal; how it was run: as §1
[4] = tested on: Canis familiaris; assay: Cardiotoxicity in spontaneously respiring dog assessed as time of increase in heart rate at 0.35 to 2 mg/kg, iv relative to control; type: toxicity, organism-based, Canis lupus familiaris; parameters: dose 0.35-2 mg/kg, route intravenous; details: in vivo; how it was run: as §1
[5] = tested on: Canis familiaris; assay: Cardiotoxicity in spontaneously respiring dog assessed as time of increase in heart rate at 50 to 300 mg/kg, id relative to control; type: toxicity, organism-based, Canis lupus familiaris; parameters: dose 50-300 mg/kg, route intraduodenal; details: in vivo, other; how it was run: as §1
[6] = tested on: Canis familiaris; assay: Cardiotoxicity in spontaneously respiring dog assessed as time of increase in heart rate at 150 to 300 mg/kg, it relative to control; type: toxicity, organism-based, Canis lupus familiaris; parameters: dose 150-300 mg/kg, route endotracheal; details: in vivo, inhaled_or_intranasal; how it was run: as §1
[7] = tested on: Canis familiaris; assay: Bronchodilator activity in dog assessed as time of inhibition of carbachol or histamine-induced bronchoconstriction at 0.35 to 2 mg/kg, iv relative to control; type: functional, Canis lupus familiaris; details: dose mg/kg 0.35-2
How it was run: (§2)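 Dog with airway cannulated through a nonbreathing valve. Bronchoconstriction induced by iv carbachol (2–4 µg/kg) or histamine diphosphate (20–50 µg/kg); airway pressure recorded by pressure transducer. Each compound tested against both agonists in different animals, and results were combined and averaged. Bronchodilation = % inhibition of control constriction; degree scored as +, ++, +++ (20-45, 45-70, >70%) from higher dose, ≥3 dogs/dose; duration in h.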

[8] = tested on: Canis familiaris; assay: Bronchodilator activity in dog assessed as time of inhibition of carbachol or histamine-induced bronchoconstriction at 50 to 300 mg/kg, id relative to control; type: functional, Canis lupus familiaris; details: dose mg/kg 50-300; route intraduodenal; how it was run: as §2
[9] = tested on: Canis familiaris; assay: Bronchodilator activity in dog assessed as time of inhibition of carbachol or histamine-induced bronchoconstriction at 150 to 300 mg/kg, it relative to control; type: functional, Canis lupus familiaris; details: dose mg/kg 150-300; route endotracheal; how it was run: as §2
[10] = tested on: Canis familiaris; assay: Bronchodilator activity in dog assessed as degree of inhibition of carbachol or histamine-induced bronchoconstriction at 0.35 to 2 mg/kg, iv relative to control; type: functional, Canis lupus familiaris; details: dose mg/kg 0.35-2; how it was run: as §2
[11] = tested on: Canis familiaris; assay: Bronchodilator activity in dog assessed as degree of inhibition of carbachol or histamine-induced bronchoconstriction at 50 to 300 mg/kg, id relative to control; type: functional, Canis lupus familiaris; details: dose mg/kg 50-300; route intraduodenal; how it was run: as §2
[12] = tested on: Canis familiaris; assay: Bronchodilator activity in dog assessed as degree of inhibition of carbachol or histamine-induced bronchoconstriction at 150 to 300 mg/kg, it relative to control; type: functional, Canis lupus familiaris; details: dose mg/kg 150-300; route endotracheal; how it was run: as §2
[13] = tested on: Canis familiaris; assay: Cardiotoxicity in spontaneously respiring dog assessed as degree of increase in heart rate at 0.3 to 2 mg/kg, iv relative to control; type: toxicity, organism-based, Canis lupus familiaris; parameters: dose 0.3-2 mg/kg, route intravenous; details: in vivo
How it was run: (§3)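 Anesthetized, spontaneously respiring dogs. Heart rate was taken from a lead II EKG, and blood pressure from the right femoral artery by transducer. The increase in heart rate (beats/min) was scored on a graded scale with more than 4 dogs per dose, and its duration was recorded. Drugs were dissolved fresh in distilled water, diluted in physiological saline and kept on ice.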

[14] = tested on: Canis familiaris; assay: Cardiotoxicity in spontaneously respiring dog assessed as degree of increase in heart rate at 50 to 240 mg/kg, id relative to control; type: toxicity, organism-based, Canis lupus familiaris; parameters: dose 50-240 mg/kg, route intraduodenal; details: in vivo, other; how it was run: as §3
[15] = tested on: Canis familiaris; assay: Cardiotoxicity in spontaneously respiring dog assessed as degree of increase in heart rate at 125 to 150 mg/kg, it relative to control; type: toxicity, organism-based, Canis lupus familiaris; parameters: dose 125-150 mg/kg, route endotracheal; details: in vivo, inhaled_or_intranasal; how it was run: as §3
[16] = tested on: Canis familiaris; assay: Cardiotoxicity in spontaneously respiring dog assessed as time of increase in heart rate at 0.3 to 2 mg/kg, iv relative to control; type: toxicity, organism-based, Canis lupus familiaris; parameters: dose 0.3-2 mg/kg, route intravenous; details: in vivo; how it was run: as §3
[17] = tested on: Canis familiaris; assay: Cardiotoxicity in spontaneously respiring dog assessed as time of increase in heart rate at 50 to 240 mg/kg, id relative to control; type: toxicity, organism-based, Canis lupus familiaris; parameters: dose 50-240 mg/kg, route intraduodenal; details: in vivo, other
How it was run: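 Anesthetized, spontaneously respiring dogs. Heart rate monitored by lead II EKG, with blood pressure taken from the right femoral artery by pressure transducer and recorded on a polygraph. Drug stocks made fresh in distilled water, diluted in physiological saline and kept on ice. Dosing was iv, id or it as listed. The duration of the heart-rate increase was recorded in h, with more than 4 dogs per dose.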

[18] = tested on: Canis familiaris; assay: Cardiotoxicity in spontaneously respiring dog assessed as time of increase in heart rate at 125 to 250 mg/kg, it relative to control; type: toxicity, organism-based, Canis lupus familiaris; parameters: dose 125-250 mg/kg, route endotracheal; details: in vivo, inhaled_or_intranasal; how it was run: as §3
[19] = tested on: Canis familiaris; assay: Bronchodilator activity in dog assessed as degree of inhibition of carbachol or histamine-induced bronchoconstriction at 125 to 250 mg/kg, it relative to control; type: functional, Canis lupus familiaris; details: dose mg/kg 125-250; route endotracheal; how it was run: as §2
[20] = tested on: Canis familiaris; assay: Bronchodilator activity in dog assessed as time of inhibition of carbachol or histamine-induced bronchoconstriction at 0.3 to 2 mg/kg, iv relative to control; type: functional, Canis lupus familiaris; details: dose mg/kg 0.3-2; how it was run: as §2
[21] = tested on: Canis familiaris; assay: Bronchodilator activity in dog assessed as time of inhibition of carbachol or histamine-induced bronchoconstriction at 50 to 240 mg/kg, id relative to control; type: functional, Canis lupus familiaris; details: dose mg/kg 50-240; route intraduodenal; how it was run: as §2
[22] = tested on: Canis familiaris; assay: Bronchodilator activity in dog assessed as time of inhibition of carbachol or histamine-induced bronchoconstriction at 125 to 250 mg/kg, it relative to control; type: functional, Canis lupus familiaris; details: dose mg/kg 125-250; route endotracheal; how it was run: as §2
[23] = tested on: Canis familiaris; assay: Bronchodilator activity in dog assessed as degree of inhibition of carbachol or histamine-induced bronchoconstriction at 0.3 to 2 mg/kg, iv relative to control; type: functional, Canis lupus familiaris; details: dose mg/kg 0.3-2; how it was run: as §2
[24] = tested on: Canis familiaris; assay: Bronchodilator activity in dog assessed as degree of inhibition of carbachol or histamine-induced bronchoconstriction at 50 to 240 mg/kg, id relative to control; type: functional, Canis lupus familiaris; details: dose mg/kg 50-240; route intraduodenal; how it was run: as §2

## CC(C)(C)NC[C@H](O)c1ccc(O)c(O)c1
[1]
  Activity: 40%
[2]
  Activity: 40%
[3]
  Activity: 20%
[4]
  Time: < 0.25 h
[5]
  Time: 3 h
[6]
  Time: 1 h
[7]
  Time: >1 h
[8]
  Time: 3 h
[9]
  Time: <2 h
[10]
  inhibition (INH): >70%
[11]
  inhibition (INH): 45%
[12]
  inhibition (INH): >70%

## CC(C)NCC(O)c1ccc(O)c(O)c1 (centres undefined) [ISOPROTERENOL]
[13]
  Activity: > 60%
[14]
  Activity: 40%
[15]
  Activity: 20%
[16]
  Time: < 0.25 h
[17]
  Time: 2 h
[18]
  Time: 1 h
[19]
  inhibition (INH): >70%
[20]
  Time: <1 h
[21]
  Time: <2 h
[22]
  Time: <1 h
[23]
  inhibition (INH): >70%
[24]
  inhibition (INH): 20%
